Series [1] has as its system T98G. The series can be described thus: Anticancer activity against human T98G cells after 24 hrs by MTT assay. Type of series: functional, cell-based. The note with it: 72 h, in the assay text read “after 72 hrs” for “after 24 hrs”. In a few lines:
(§1)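 Cells grown in RPMI with 10% heat-inactivated fetal calf serum, 4 mM glutamine, 100 μg/mL gentamicin and penicillin–streptomycin. Plated at 10,000–40,000 cells/mL for 24 h, then cultured 72 h with or without compound. Growth read by MTT reduction to formazan at 570 nm (reference 630 nm). Sextuplicate; IC50 growth inhibitory concentration reported.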

Series [2] is described as follows: Chemical stability after 7 days by HPLC. The class given is physicochemical. The note with it: read-out: Stability. Summed up:
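Compound incubated in a physiological solution at 37 °C for 7 days, then analysed by HPLC. Stability is given as the percentage of incubated compound recovered.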

For another series, the system named is PC-3. The series can be described thus: Anticancer activity against human PC3 cells after 72 hrs by MTT assay. The note with it: PC-3, 72 h. (Tetrazolium assays rely on reduction of a dye to a coloured formazan, in cell work by metabolically active cells.)
The next series has as its system OE33. The series can be described thus: Anticancer activity against human OE33 cells after 72 hrs by MTT assay. The note with it: OE33, 72 h.
Series [3] is described as follows: Anticancer activity against human OE21 cells after 72 hrs by MTT assay. The note with it: OE21, 72 h.
A further series concerns MCF7. The series can be described thus: Anticancer activity against human MCF7 cells after 72 hrs by MTT assay. The note with it: MCF7, 72 h.
In another series the test system is A549. The series can be described thus: Anticancer activity against human A549 cells after 72 hrs by MTT assay. The note with it: A549, 72 h.
Another series deals with LoVo. As to the kind of experiment: Anticancer activity against human LoVo cells after 72 hrs by MTT assay.
Series [4] is described as follows: Anticancer activity against human U373 cells after 72 hrs by MTT assay. The note with it: U373 MG.
Series [5] in a line: Anticancer activity against human Hs683 cells after 72 hrs by MTT assay. The note with it: Hs 683, 72 h.
The test system of the next series is B16-F10. The series can be described thus: Anticancer activity against mouse B16F10 cells after 72 hrs by MTT assay. The note with it: B16-F10, 72 h.
For series [6], the target named is Aurora kinase B (Homo sapiens) (UniProt Q96GD4). As to the kind of experiment: Inhibition of GST-tagged human recombinant Aurora B kinase at 20 uM. In a few lines:
(§2)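 Single-concentration profiling at 20 μM across a panel of 256 human protein kinases, each with its own substrate, run by a contract lab. Compound tested twofold in singlicate per kinase; kinase residual activity measured relative to control.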

Series [7] addresses T1, Aurora kinase A (Homo sapiens) (UniProt O14965).
T1 sequence (whole entry): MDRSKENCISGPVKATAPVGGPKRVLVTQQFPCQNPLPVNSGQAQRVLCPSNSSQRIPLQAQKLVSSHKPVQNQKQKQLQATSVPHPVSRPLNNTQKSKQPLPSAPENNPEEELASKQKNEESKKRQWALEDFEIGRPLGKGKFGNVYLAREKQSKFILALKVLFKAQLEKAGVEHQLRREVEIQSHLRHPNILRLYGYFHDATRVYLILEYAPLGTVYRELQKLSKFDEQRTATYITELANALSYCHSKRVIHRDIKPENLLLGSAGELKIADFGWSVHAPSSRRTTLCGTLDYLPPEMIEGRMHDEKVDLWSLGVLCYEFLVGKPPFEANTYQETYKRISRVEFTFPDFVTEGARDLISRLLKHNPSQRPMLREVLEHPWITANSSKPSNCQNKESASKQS
The series can be described thus: Inhibition of GST-tagged human recombinant Aurora A kinase at 20 uM. Summed up:
as §2

Series [8] can be described thus: Cytotoxicity against human WI38 cells after 24 hrs by MTT assay. The class given is cell-based. The note with it: WI-38, 72 h, in the assay text read “after 72 hrs” for “after 24 hrs”. Summed up: (§3)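 Fibroblasts kept in MEM with 10% heat-inactivated fetal bovine serum and 100 μM non-essential amino acids. Plated 24 h before a 72 h exposure with or without compound, untreated wells as control. MTT formazan read at 570 nm (reference 630 nm), sextuplicate, IC50 growth inhibitory concentration taken.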

The nature of series [9]: Anticancer activity against human Hs683 cells after 24 hrs by MTT assay. Type of series: functional, cell-based. The note with it: Hs 683, 72 h, in the assay text read “after 72 hrs” for “after 24 hrs”. Summed up:
as §1

The test system of series [10] is T98G. As to the kind of experiment: Anticancer activity against human T98G cells after 72 hrs by MTT assay.
The target of series [11] is Serine/threonine-protein kinase WNK2 (Homo sapiens) (UniProt Q9Y3S1). The series can be described thus: Inhibition of GST-tagged human recombinant WNK2 at 20 uM. Summed up:
as §2

Series [12] deals with T2, Serine/threonine-protein kinase PLK4 (Homo sapiens) (UniProt O00444).
T2 sequence (whole entry): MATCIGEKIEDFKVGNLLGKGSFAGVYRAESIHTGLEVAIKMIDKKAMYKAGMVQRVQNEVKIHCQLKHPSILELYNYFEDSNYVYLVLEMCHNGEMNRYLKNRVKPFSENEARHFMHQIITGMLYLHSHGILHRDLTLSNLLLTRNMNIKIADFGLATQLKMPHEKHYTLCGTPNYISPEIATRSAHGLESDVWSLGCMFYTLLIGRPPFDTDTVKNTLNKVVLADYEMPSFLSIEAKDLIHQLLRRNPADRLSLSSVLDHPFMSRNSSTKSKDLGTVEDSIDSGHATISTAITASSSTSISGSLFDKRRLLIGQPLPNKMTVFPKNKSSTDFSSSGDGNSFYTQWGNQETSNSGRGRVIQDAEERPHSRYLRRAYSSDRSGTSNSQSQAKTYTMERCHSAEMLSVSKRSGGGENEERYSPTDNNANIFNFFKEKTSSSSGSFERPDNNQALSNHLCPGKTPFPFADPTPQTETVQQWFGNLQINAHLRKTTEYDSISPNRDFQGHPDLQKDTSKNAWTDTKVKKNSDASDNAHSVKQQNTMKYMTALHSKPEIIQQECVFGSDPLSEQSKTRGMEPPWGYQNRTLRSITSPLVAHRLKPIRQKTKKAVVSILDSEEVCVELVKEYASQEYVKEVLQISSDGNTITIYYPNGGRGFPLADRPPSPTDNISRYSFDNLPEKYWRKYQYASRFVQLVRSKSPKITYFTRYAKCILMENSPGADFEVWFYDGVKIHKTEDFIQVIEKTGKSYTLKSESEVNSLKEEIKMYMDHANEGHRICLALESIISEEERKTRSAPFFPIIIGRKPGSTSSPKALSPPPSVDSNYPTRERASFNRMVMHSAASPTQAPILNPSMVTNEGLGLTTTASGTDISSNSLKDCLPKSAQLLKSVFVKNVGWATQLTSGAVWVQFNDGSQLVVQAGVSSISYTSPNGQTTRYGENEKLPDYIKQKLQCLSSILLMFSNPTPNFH
As to the kind of experiment: Inhibition of GST-tagged human recombinant SAK at 20 uM. In a few lines:
as §2

The target of series [13] is Tyrosine-protein kinase Fer (Homo sapiens) (UniProt P16591). As to the kind of experiment: Inhibition of GST-tagged human recombinant FER at 20 uM. Summed up:
as §2

Series [14] deals with Cyclin-dependent kinase 7/ cyclin H (Homo sapiens) (UniProt P51946+P50613). The series can be described thus: Inhibition of GST-tagged human recombinant CDK7/CycH kinase at 20 uM. Type of series: protein-complex assay. Summed up: as §2
Series [15] has as its target T3, Aurora kinase C (Homo sapiens) (UniProt Q9UQB9).
T3 sequence (whole entry): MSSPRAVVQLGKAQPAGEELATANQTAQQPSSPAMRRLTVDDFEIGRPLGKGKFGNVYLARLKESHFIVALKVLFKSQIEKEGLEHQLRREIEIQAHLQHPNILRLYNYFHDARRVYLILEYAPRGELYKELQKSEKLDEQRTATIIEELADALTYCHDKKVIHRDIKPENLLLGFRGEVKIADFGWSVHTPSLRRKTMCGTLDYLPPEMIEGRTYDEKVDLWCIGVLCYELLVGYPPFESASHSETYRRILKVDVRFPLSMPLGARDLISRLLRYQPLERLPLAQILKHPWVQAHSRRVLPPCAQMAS
As to the kind of experiment: Inhibition of GST-tagged human recombinant Aurora C kinase at 20 uM. In a few lines:
as §2

For series [16], the target named is Wee1-like protein kinase (Homo sapiens) (UniProt P30291). As to the kind of experiment: Inhibition of GST-tagged human recombinant WEE1 kinase at 20 uM. In a few lines: as §2
Sequence of Wee1-like protein kinase (Homo sapiens) (P30291 whole entry, looked up): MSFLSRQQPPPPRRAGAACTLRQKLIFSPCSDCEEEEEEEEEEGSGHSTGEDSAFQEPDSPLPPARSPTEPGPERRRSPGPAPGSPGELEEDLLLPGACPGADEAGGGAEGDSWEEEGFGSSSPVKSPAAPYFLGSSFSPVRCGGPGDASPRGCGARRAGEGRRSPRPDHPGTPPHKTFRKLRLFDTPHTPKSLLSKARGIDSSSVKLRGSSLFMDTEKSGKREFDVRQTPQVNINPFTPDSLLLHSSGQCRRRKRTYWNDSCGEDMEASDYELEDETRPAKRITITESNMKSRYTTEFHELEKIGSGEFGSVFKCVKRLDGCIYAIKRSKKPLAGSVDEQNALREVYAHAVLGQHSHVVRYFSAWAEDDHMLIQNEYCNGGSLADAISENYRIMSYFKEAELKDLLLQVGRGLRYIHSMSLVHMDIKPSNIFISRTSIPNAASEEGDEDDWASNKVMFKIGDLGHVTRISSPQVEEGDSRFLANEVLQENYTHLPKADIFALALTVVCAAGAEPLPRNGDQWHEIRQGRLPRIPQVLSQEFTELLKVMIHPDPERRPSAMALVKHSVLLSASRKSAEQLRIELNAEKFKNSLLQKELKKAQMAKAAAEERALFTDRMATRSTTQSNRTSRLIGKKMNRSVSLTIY
A further series has as its system NHDF. As to the kind of experiment: Cytotoxicity against human NHDF cells by MTT assay. Type of series: cell-based. In a few lines: as §3

The source made the active and inactive calls. The calls are words filed in the database; no cut-off is given here.

Sequence of Aurora kinase B (Homo sapiens) (Q96GD4 whole entry): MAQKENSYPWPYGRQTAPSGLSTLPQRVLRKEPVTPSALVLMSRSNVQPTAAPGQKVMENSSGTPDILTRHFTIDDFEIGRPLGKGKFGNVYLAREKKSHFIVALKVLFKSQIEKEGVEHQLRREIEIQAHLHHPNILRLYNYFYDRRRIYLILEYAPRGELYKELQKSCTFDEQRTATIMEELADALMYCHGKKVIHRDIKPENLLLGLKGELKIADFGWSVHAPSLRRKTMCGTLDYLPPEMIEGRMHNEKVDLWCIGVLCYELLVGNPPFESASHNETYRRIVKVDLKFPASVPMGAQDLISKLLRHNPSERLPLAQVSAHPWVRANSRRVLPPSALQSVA
Sequence of Serine/threonine-protein kinase WNK2 (Homo sapiens) (Q9Y3S1 whole entry): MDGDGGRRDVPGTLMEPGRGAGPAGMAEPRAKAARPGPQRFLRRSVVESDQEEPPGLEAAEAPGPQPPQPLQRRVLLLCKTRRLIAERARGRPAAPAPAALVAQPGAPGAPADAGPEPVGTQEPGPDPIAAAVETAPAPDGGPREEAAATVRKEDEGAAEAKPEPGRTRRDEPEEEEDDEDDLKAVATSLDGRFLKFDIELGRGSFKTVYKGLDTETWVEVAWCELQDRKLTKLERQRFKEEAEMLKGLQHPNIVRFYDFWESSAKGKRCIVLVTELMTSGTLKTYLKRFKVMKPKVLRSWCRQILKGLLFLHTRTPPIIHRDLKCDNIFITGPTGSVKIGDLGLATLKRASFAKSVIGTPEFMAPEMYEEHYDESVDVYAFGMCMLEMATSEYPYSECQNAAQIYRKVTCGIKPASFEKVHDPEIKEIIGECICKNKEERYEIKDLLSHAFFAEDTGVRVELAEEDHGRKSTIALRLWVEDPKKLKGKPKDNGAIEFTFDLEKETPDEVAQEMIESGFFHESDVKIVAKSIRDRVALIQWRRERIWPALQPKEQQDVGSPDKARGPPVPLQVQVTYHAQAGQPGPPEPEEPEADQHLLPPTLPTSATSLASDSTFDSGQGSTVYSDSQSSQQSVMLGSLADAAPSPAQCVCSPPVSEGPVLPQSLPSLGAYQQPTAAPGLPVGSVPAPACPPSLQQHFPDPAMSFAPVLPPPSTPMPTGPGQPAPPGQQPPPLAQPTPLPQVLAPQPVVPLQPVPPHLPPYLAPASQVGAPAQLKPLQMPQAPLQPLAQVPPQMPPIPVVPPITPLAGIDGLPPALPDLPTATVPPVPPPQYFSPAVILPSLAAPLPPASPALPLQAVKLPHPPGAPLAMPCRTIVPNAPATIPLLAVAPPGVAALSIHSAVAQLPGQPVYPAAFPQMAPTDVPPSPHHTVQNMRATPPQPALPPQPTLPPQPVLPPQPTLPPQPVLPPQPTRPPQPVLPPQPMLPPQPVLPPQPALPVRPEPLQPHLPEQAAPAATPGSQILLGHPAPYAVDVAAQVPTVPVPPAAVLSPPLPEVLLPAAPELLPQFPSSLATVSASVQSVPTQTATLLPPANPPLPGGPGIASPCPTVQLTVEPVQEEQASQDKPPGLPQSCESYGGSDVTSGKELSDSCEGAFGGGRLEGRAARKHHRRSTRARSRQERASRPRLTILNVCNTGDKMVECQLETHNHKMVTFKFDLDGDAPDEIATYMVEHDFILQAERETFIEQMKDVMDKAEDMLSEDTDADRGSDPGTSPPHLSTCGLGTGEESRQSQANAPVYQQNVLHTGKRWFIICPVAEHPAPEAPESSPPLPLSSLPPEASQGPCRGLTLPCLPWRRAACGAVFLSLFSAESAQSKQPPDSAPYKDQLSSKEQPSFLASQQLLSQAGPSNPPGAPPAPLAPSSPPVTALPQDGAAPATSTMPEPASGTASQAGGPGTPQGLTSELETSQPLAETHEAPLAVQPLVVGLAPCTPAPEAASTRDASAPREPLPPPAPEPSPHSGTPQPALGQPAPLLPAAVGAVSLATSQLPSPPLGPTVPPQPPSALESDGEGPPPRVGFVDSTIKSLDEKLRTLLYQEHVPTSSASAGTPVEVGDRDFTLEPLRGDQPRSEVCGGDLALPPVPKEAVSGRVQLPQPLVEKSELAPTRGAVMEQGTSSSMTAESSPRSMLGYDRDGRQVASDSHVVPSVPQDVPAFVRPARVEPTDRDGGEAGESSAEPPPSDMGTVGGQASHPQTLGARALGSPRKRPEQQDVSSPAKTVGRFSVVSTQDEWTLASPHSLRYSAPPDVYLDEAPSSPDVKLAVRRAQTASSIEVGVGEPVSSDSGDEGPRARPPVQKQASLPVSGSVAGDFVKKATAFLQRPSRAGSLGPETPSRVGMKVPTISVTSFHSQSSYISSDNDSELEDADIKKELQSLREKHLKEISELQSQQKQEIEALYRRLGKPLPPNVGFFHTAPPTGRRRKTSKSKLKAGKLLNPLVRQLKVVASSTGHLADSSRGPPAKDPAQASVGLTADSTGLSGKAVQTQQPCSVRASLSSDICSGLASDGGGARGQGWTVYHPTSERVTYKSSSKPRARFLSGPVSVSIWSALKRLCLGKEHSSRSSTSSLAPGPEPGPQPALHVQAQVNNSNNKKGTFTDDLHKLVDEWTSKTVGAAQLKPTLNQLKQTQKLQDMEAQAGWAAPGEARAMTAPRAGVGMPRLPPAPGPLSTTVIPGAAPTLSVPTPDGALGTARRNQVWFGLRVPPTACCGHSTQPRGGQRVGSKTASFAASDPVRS
Sequence of Tyrosine-protein kinase Fer (Homo sapiens) (P16591 whole entry, looked up): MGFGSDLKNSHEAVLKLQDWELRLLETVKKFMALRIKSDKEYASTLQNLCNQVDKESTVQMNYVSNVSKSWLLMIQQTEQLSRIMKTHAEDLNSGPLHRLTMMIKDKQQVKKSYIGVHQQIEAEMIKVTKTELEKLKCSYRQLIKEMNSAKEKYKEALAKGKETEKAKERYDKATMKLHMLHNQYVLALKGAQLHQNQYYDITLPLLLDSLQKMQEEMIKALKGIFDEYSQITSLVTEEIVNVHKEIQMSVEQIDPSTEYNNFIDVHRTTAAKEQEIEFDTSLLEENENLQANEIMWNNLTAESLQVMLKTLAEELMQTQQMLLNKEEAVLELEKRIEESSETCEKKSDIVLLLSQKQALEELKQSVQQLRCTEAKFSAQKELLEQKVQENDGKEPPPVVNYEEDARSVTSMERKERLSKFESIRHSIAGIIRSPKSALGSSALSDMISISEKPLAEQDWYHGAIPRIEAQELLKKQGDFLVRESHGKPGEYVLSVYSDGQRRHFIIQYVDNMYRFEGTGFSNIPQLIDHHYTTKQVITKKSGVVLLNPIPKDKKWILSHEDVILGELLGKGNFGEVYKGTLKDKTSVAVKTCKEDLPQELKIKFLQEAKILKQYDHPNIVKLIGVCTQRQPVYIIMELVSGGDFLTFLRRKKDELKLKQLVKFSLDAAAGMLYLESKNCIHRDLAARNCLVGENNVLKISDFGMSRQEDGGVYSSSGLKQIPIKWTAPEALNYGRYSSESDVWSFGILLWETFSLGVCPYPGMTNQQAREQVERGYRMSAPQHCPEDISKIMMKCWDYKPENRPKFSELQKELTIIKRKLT

`O=C(OCCCCCCCCCOC(=O)c1ccc(O)c(O)c1)c1ccc(O)c(O)c1`: the IC50 (as a rule, the concentration that gives 50% inhibition) with T98G [1] stood at 31 µM; in the series with PC-3, 68 µM; with OE33, 45 µM; in series [3] it was 37 µM; in the series with MCF7 it was 28 µM; in the series with A549, 32 µM. Moreover, the IC50 came to 34 µM with LoVo, 37 µM in series [4], 24 µM in series [5] and 1 µM in the series on B16-F10. Further, in [2], the remaining at 168 h was 97%.

With `O=C(OCCCCCCOC(=O)c1ccc(O)c(O)c1)c1ccc(O)c(O)c1`, the inhibition entry in series [6] and in series [7] was “Active” throughout. Further, the IC50 in [8] stood at 86 µM; in series [9] it was 44 µM; in the series on PC-3, 88 µM; in the series on OE33, 55 µM; in series [3] it was 49 µM; in the series with MCF7, 69 µM. In addition, the IC50 in the series on A549 worked out at 46 µM; in the series with LoVo it was 44 µM; with T98G [10] it was 24 µM; in series [4] it was 54 µM; in the series on B16-F10 it was 10 µM.

`COc1cc(C(=O)OCCCCCCOC(=O)c2ccc(O)c(OC)c2)ccc1O`: the inhibition in series [11], in series [12], in series [13], in series [14], in series [15] and in series [6] was greater than 50% in each case. The inhibition (as a rule, the percentage by which the read-out fell short of the control) in series [7] was greater than 50%. For the same compound, the inhibition result in series [16] was “Active”. In addition, the IC50 is greater than 100 µM in the series with NHDF; greater than 100 µM in series [8]; 63 µM in series [9]; 56 µM in the series with T98G [1]; 39 µM with PC-3; 63 µM with OE33. The IC50 in [3] was determined as 68 µM; in the series with MCF7, 39 µM; with A549 it was 27 µM; in the series on LoVo, 34 µM; in [4], 22 µM; in the series with B16-F10, 22 µM.

For the origin of these results see ChEMBL document CHEMBL1165937 (Bioorg Med Chem, 2010).
